Assay results published in PMC4038446 (Bioorganic & medicinal chemistry letters, 2012).

Target: T1, AKR1C3 (Homo sapiens, UniProt P42330)
T1 sequence (P42330 1-323): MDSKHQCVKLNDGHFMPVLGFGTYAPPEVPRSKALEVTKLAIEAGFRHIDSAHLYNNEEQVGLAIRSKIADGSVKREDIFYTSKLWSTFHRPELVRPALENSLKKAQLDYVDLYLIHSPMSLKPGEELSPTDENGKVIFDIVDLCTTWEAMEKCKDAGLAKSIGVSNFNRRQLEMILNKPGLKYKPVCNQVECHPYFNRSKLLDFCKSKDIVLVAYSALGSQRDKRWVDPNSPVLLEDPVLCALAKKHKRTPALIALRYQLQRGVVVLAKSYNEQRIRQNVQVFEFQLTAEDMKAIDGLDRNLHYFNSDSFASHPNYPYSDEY
Assay: primary inhibition assay
Format: biochemical
Details: 10 µM compound, 1-acenaphthenol, NAD+, pH 9.0
In short: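 Recombinant enzyme oxidises 1-acenaphthenol with 2.3 mM NAD+. Medium is 100 mM phosphate pH 9.0, 0.005% Triton X-114, 5% DMSO. […] Test compound is at 10 µM. NADH increase is read at 340 nm, and initial velocities are compared with compound-free controls. Values are the mean of two independent experiments.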

Structure (SMILES)	AKR1C3 inhibition (%)
O=C(Nc1ccc(Br)cc1C(=O)O)c1ccc(F)c([N+](=O)[O-])c1 [Compound 8]	no AKR1C3 isoform inhibition was observed
CCOc1cccc(C(=O)Nc2ccc(Br)cc2C(=O)O)c1 [Compound 14]	almost completely lost
CCCCOc1cccc(C(=O)Nc2ccc(Br)cc2C(=O)O)c1 [Compound 15]	almost completely lost
